From PubChem BioAssay
An excerpt weighted towards active compounds, which were near 3.8% of everything screened.
KCNQ1 act = human KCNQ1 channel potentiation or activation; AID 2648; 0.35% of 310,000 active; B-score at 10 µM; CHO-K1 KCNQ1, thallium flux FluxOR fluorescence; active compounds read high;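 active means fluorescence ratio B-score, a plate-corrected score, at least three library SD, with initial intensity B-score within 5 SD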
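assay system = KCNQ1-transfected CHO-K1 cells | medium = assay buffer with matched DMSO | probe or stimulus = depolarizing K+/Tl+ stimulus, K2SO4 and Tl2SO4 each 12.5 mM in 5x stock | dosing = single dose | incubation = dye 90 min, compound 20 min, room temperature | detection = kinetic FluxOR fluorescence, 10 s baseline plus 110 s post-stimulus | evaluation = ratio B score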
KCNK3 block = human KCNK3 channel inhibition, primary screen; O14649; CHO-KCNK3 thallium flux, FluxOR fluorescence; active compounds read low; B-score at 10 µM; 0.84% of 340,000 active; AID 602410;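 active means B-score under library mean minus 4 SD, starting fluorescence ratio at most library mean plus 5 SD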;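 further: more negative B-score means stronger inhibition of thallium flux through KCNK3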
Target sequence (O14649 whole entry, looked up): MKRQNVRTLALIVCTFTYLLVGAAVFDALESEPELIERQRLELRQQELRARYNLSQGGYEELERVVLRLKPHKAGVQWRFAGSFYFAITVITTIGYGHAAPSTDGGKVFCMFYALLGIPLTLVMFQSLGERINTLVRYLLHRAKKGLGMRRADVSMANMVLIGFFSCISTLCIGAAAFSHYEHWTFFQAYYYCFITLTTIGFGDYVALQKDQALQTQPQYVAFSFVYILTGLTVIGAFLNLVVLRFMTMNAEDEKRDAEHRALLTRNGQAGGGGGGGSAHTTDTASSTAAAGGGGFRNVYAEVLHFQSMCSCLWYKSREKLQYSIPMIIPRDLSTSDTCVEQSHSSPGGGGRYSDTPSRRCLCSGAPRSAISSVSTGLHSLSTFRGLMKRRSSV
Kir21 block = inhibitors of mouse Kir2.1 inward-rectifier potassium channel; P35561; 0.85% of 310,000 active; HEK293-Kir2.1, FluxOR thallium flux fluorescence; active compounds read low; AID 1672; B-score at 10 µM;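 active means fluorescence ratio B-score at or below minus 3 SD of library scores, with starting-brightness B-score within 2 SD, cut at about -4.2 in these data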;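 further: channel flux triggered by added potassium and thallium sulfate stimulus; B-score of peak minus minimum fluorescence over baseline after thallium stimulus; more negative B-score means stronger Kir2.1 block with less thallium influx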
KCNQ1 block = blocks the human KCNQ1 potassium channel; P51787; CHO-K1 KCNQ1, FluxOR thallium flux fluorescence; active compounds read high; B-score at 10 µM; 1.3% of 310,000 active; AID 2642;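 active means compounds whose thallium flux B-score, printed positive for inhibition, exceeds three library SD while starting fluorescence stays within three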;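 further: channel opened by potassium depolarization with thallium stimulus after 20 min compound exposure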
KCNK9 inh = inhibitors of human KCNK9 two-pore domain potassium channel. AID 488922. B-score at 10 µM. HEK293 KCNK9, FluxOR thallium flux fluorescence; active compounds read low. Q9NPC2. 1.2% of 310,000 active;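 active means ratio B-score over 3 SD below the library mean, with starting fluorescence within 5 SD of its mean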;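 further: negative B-score means less thallium flux so channel inhibition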
hERG protect = compounds protecting human hERG from proarrhythmic drug block | Q12809 | CHO-hERG, FluxOR thallium flux, dofetilide IC70 present | activation (rescue from dofetilide block), less the hit threshold, % at 10 µM | 0.51% of 310,000 active | AID 1511;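 active means activation above the mean of controls blocked by dofetilide plus 5 SD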;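 further: thallium influx through hERG after potassium depolarization seen as dye fluorescence rise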
KCNK9 inh conf = confirmation of human KCNK9 potassium channel inhibitors; shares compounds with KCNK9 inh; HEK293 KCNK9 cells, FluxOR thallium flux fluorescence; inhibition, % at 10 µM; 43% of 4,900 active; AID 492992;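 active means thallium signal inhibited by more than 5 SD of the compound-free buffer control wells, on both duplicate plates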;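 further: 0% = assay buffer control wells without compound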
Kir21 sel = tests whether KCNK9 modulators also affect mouse Kir2.1 | inhibition, % at 10 µM | Kir2.1 cells, FluxOR thallium flux fluorescence | 4% of 4,900 active | shares compounds with KCNK9 inh | AID 492993;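 active means thallium signal drop more than 5 SD beyond the mean of the no-compound control wells, seen in both duplicate plates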;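 further: signal is fluorescence rise after thallium addition divided by baseline fluorescence; plate controls were assay buffer only for no effect and full block by chlorpromazine control for full effect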
HEK293 Tl ctr = second check of KCNK9 modulator effects in non-induced HEK293 cells | shares compounds with KCNK9 inh | 40% of 4,900 active | FluxOR thallium flux | AID 492997 | inhibition, % at 10 µM;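 active means thallium signal drop beyond 5 SD of the untreated control mean, on both duplicate plates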;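 further: plate controls were buffer only IC0 wells for no effect and SID17386958 at its maximal inhibitory level for full effect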
Starred values were filed as active, the others as inactive; i = inactive; · = not tested or not shown.

SMILES	KCNQ1 act	KCNK3 block	Kir21 block	KCNQ1 block	KCNK9 inh	hERG protect	KCNK9 inh conf	Kir21 sel	HEK293 Tl ctr
CC1Cc2ccccc2N1C(=O)CO/N=C/c1ccc(OC(F)F)cc1 (configuration not stated)	i	i	-0.33	i	i	-7	i	i	i
COc1ccc(C(C)=O)cc1CSc1ccc2c(c1)OCCO2	i	i	-2.6	i	i	-10	i	i	i
O=C(Nc1ccccn1)c1cccc(S(=O)(=O)N2CCc3ccccc3C2)c1	i	i	0.29	i	i	-10	·	·	·
COc1ccc(C)cc1NS(=O)(=O)c1ccc2c(c1)CCN2C(C)=O	i	i	-0.05	i	i	-1	·	·	·
O=C(Nc1ccccc1C(=O)NC1CC1)c1ccc([N+](=O)[O-])o1	·	i	·	·	·	·	·	·	·
COc1ccc2nc(NCCO)[nH]c2c1	i	i	-0.07	i	i	1	·	·	·
C=CCN1C(=O)C(CC(=O)Nc2ccccc2)S/C1=N/c1nccs1 (configuration not stated)	i	i	0.94	i	i	-8	·	·	·
CNC(=S)N/N=C/c1cn(CCOc2cccc(OC)c2)c2ccccc12	i	i	0.52	i	i	-1	·	·	·
O=C1OC(Sc2ccccc2)(c2ccccc2)c2ccccc21 (configuration not stated)	·	i	·	·	·	·	·	·	·
C=C(c1ccc(O)cc1)c1ccc(O)cc1	i	i	0.59	i	-11*	-18	46%*	i	i
COc1cccc(-c2ccc(SCC(=O)c3ccccc3)nn2)c1	i	i	-0.43	i	i	-19	i	i	i
CCOC(=O)N1CCC(n2c(SCC(=O)NCCC3=CCCCC3)nc3ccccc3c2=O)CC1	i	i	1.8	i	i	-21	i	i	i
Cc1ccc(C(=O)N2CCCC(N3CCN(c4cccc(C(F)(F)F)c4)CC3)C2)s1 (configuration not stated)	i	i	1	i	i	-13	i	i	i
NC1=NC[C@@H](Cc2ccc(O)cc2)N1CCC12CC3CC(CC(C3)C1)C2	i	i	-0.31	i	i	-11	·	·	·
CC1=C(C(=O)N2CCCC(N3CCN(c4cccc(C(F)(F)F)c4)CC3)C2)OCCO1 (configuration not stated)	i	i	0.41	i	i	-10	i	i	i
Cc1ccc(C)c(N2CCN(C(=O)c3cc4c(C)nc5ccccc5c4o3)CC2)c1	i	i	-1	i	-8.8*	-4	35%*	i	i
Cc1cccc(CN2C(=O)[C@H]3Cc4c([nH]c5ccccc45)C(C)(C)N3C2=O)c1	i	i	-1	i	i	-19	i	i	i
NCCCC[C@@H](C(=O)NCCCCCCCCCCC(=O)N1CCNCC1)n1cc(CCCC(=O)O)nn1	·	i	·	·	·	·	·	·	·
Cc1ccc(CN2CCN(/N=C/c3ccc(C)s3)CC2)c(C)c1	i	i	-0.45	i	i	-8	i	i	i
Cc1cccc(N2CCN(C(=O)c3ccc(CS(=O)Cc4ccc(Cl)cc4)o3)CC2)c1C (configuration not stated)	i	i	0.17	i	i	-15	·	·	·
